The values that follow come from ChEMBL document CHEMBL4251630, “Hydroxymethyl bioisosteres of phenolic GluN2B-selective NMDA receptor antagonists: Design, synthesis and pharmacological evaluation” (Eur J Med Chem, 2018).

Bounds are passed on as bounds.

Assay [1] addresses T1, Sigma intracellular receptor 2 (Rattus norvegicus, UniProt Q5U3Y7).
T1 sequence (Q5U3Y7 whole entry): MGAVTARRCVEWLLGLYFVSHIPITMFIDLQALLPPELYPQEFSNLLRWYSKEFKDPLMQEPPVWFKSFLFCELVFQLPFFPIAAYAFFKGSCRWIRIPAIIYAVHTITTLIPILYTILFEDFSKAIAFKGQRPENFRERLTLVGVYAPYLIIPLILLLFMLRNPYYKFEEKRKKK
The experiment in a line: Displacement of [3H]-di-o-tolylguanidine from sigma-2 receptor in rat liver membranes incubated for 120 mins measured for 5 mins by scintillation counting method. Format: cell membranes, Membrane. For orientation: Displacement assays read how much labelled ligand stays bound in the presence of the test substance.

In assay [2] the target is T2, Glutamate receptor ionotropic, NMDA 2B (Homo sapiens, UniProt Q13224). The assay can be described thus: Displacement of [3H]Ifenprodil from GluN2B receptor (unknown origin) expressed in mouse L(tk-) cell membranes. The gist of the method: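 Dexamethasone-induced (4 µM, with 4 µM ketamine, 24 h) GluN1a/GluN2B L(tk-) cell membranes, about 20 µg protein. […] Filtration and 5-min [3H] counting. Ki by Cheng-Prusoff (Kd 7.6 nM). Mean ± SEM of three experiments, or a single run for weak binders.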
T2 sequence (Q13224 whole entry): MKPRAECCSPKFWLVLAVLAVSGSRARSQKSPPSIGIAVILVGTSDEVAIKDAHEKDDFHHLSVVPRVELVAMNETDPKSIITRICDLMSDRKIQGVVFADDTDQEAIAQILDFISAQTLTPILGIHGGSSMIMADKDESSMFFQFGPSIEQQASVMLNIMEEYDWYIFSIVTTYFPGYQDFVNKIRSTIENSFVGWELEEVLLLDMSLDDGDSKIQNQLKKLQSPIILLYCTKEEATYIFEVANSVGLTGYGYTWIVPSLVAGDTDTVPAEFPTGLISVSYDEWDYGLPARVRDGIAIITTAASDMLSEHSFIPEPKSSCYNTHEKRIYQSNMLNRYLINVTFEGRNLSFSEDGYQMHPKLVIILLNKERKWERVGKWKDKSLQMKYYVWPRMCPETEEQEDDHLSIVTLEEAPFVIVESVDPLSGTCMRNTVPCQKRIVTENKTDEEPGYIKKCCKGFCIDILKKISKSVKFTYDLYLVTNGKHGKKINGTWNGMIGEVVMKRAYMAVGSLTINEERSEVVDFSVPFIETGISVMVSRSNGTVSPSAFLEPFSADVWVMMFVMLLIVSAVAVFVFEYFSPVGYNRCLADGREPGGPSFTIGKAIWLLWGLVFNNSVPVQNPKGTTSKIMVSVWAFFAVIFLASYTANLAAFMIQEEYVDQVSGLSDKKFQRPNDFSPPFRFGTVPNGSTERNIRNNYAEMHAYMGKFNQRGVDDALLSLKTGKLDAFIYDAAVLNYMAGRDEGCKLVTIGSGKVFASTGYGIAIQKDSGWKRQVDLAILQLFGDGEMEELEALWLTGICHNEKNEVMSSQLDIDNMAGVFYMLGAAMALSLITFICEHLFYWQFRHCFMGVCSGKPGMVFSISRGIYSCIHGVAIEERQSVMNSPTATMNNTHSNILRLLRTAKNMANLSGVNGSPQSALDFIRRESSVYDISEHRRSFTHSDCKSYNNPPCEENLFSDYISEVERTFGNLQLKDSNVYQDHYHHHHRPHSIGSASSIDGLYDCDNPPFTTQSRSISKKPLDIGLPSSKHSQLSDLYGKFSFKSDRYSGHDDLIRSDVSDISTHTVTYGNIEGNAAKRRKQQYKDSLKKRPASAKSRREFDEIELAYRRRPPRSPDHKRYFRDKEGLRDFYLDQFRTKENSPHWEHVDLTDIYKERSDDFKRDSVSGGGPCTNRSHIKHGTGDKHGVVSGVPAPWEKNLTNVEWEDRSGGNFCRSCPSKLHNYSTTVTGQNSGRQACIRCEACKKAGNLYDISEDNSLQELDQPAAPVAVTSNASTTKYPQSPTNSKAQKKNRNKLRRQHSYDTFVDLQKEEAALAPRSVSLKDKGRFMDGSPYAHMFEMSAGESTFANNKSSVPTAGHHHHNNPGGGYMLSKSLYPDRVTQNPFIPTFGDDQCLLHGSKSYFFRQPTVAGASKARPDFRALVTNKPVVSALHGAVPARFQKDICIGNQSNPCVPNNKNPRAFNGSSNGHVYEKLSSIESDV

For assay [3], the species on record is Sus scrofa. The assay can be described thus: Displacement of [3H]-(+)-MK-801 from NMDA receptor PCP binding site in pig brain cortex membranes at 1 uM incubated for 120 mins measured for 5 mins by scintillation counting method relative to control. Format: cell membranes. The gist of the method:
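Pig brain cortex membranes, about 100 µg protein, with 2 nM [3H]-(+)-MK-801 in 5 mM TRIS/1 mM EDTA, pH 7.5, at rt for 120 min. Test compound at 1 µM, in duplicate. Non-specific binding defined with 10 µM unlabeled (+)-MK-801. Filtration on polyethylenimine-soaked filtermats, then [3H] scintillation counting for 5 min per well. Value given as % inhibition of radioligand binding.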

The target of assay [4] is Sigma non-opioid intracellular receptor 1 (Cavia porcellus, UniProt Q60492). The assay can be described thus: Displacement of [3H]-(+)-pentazocine from sigma-1 receptor in guinea pig brain cortex membranes incubated for 120 mins measured for 5 mins by scintillation counting method. Format: cell membranes.
Chain of Sigma non-opioid intracellular receptor 1 (Q60492 whole entry): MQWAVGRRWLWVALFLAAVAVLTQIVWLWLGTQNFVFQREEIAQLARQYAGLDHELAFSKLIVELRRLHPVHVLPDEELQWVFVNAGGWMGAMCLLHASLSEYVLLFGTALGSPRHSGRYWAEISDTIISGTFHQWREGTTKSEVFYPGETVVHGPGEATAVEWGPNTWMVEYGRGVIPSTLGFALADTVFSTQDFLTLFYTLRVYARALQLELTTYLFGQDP
Assay [5] can be described thus: (§1) Antagonist activity at GluN2B/GluN1a receptor (unknown origin) expressed in mouse L(tk-) cells assessed as cytoprotection against glycine/(S)-glutamate-induced cell death preincubated for 30 mins followed by glycine/(S)-glutamate addition measured after 6 hrs by LDH assay. Format: cell-based. To be noted: Homo sapiens, LTK. The gist of the method: (§2)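 L(tk-) cells co-expressing GluN1a/GluN2B (1:5), dexamethasone-induced. Wells blocked with DMEM/1 % BSA. Cells preincubated with test compound at 5 concentrations (e.g. 4 x 10-5 to 10-9 mol/L), in at least triplicate, 30 min at 37 °C. Glutamate/glycine (20 µM each, solution) then added for 6 h at 37 °C. Supernatant LDH measured by diaphorase/lactate/NAD+/INT mix, 45 min at 37 °C, absorbance 485 nm. (S)-ketamine 4 x 10-5 mol/L was the positive control.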

A short description of assay [6]: Selectivity ratio of Ki for sigma-2 receptor in rat liver membranes to Ki for GluN2B receptor (unknown origin) expressed in mouse L(tk-) cell membranes. It counts as cell-based.
Assay [7] addresses T2, Glutamate receptor ionotropic, NMDA 2B. The assay can be described thus: Displacement of [3H]Ifenprodil from GluN2B receptor (unknown origin) expressed in mouse L(tk-) cell membranes incubated for 120 mins measured for 5 mins by scintillation counting method.
Assay [8] is described as follows: Selectivity ratio of Ki for sigma-1 receptor in guinea pig brain cortex membranes to Ki for GluN2B receptor (unknown origin) expressed in mouse L(tk-) cell membranes. Format: cell-based.
The species named for assay [9] is Homo sapiens. The assay is described as §1. It counts as cell-based. The gist of the method:
as §2

Broadly, the Ki is the equilibrium dissociation constant of an inhibitor or competing ligand from its target. Low readings indicate higher affinity, high ones lower affinity. A word on the inhibition: it is the relative decrease from the control value, in per cent. What is called IC50 is the concentration at which inhibition is half-maximal. For `Oc1ccc2c(c1)CCC(NCCCCc1ccccc1)CC2` (stereo not drawn), the inhibitory constant (Ki) in assay [1] came to 96 nM; in [2], 21 nM; in [4], 211 nM. Besides, the inhibition in assay [3] worked out at 25%. In assay [5], the IC50 amounted to 3000 nM.
On to `COc1ccc2c(c1)CC[C@@H](NCCCc1ccccc1)C[C@H]2O` (relative stereo), for which the affinity in assay [2], expressed as Ki, was 16 nM.
As for `OCc1ccc2c(c1)CCC(NCCCc1ccccc1)CC2` (stereo not drawn), the inhibition constant Ki amounted to 592 nM in assay [1], 565 nM in assay [4] and 101 nM in [7]. Also, the Ratio Ki in [6] and in assay [8] was 5 to 6 throughout. For the same compound, the inhibition was 0% in assay [3] and “Dose-dependent effect” in assay [9]. Besides, the IC50 in assay [5] is 5200 nM.
For `Oc1ccc2c(c1)CCC(NCCCc1ccccc1)CC2` (stereo not drawn), the inhibitory constant (Ki) in assay [1] came to 32 nM; in assay [2] it was 28 nM; in assay [4], 123 nM. Moreover, in [3], the inhibition is 0%. In addition, the IC50 in assay [5] was determined as 25000 nM.
For `OCc1ccc2c(c1)CCC(NCCCCc1ccccc1)CC2` (stereo not drawn), the Ki in assay [1] was 271 nM; in assay [4], 41 nM; in assay [7], 186 nM. The compound further had an inhibition in assay [3] of 0%. The Ratio Ki in assay [8] was 4. Also, in assay [5], the IC50 is above 100000 nM.
In turn, `C[C@@H](CN1CCC(Cc2ccccc2)CC1)[C@@H](O)c1ccc(O)cc1` showed a Ki in [7] of 173 nM. Further, the IC50 in [5] was determined as 18 nM.
On to `CC(C(O)c1ccc(O)cc1)N1CCC(Cc2ccccc2)CC1` (stereo not drawn) [IFENPRODIL], for which, in assay [5], the IC50 turned out to be 590 nM.
